# Experimental data published in ChEMBL document CHEMBL1921766, “Orally active zwitterionic factor Xa inhibitors with long duration of action” (Bioorg Med Chem Lett, 2011).
# Tests used:
# [1] = Cmax in monkey serum at 1 mg/kg, po by LC-MS/MS analysis; type: ADME, organism-based, Macaca mulatta; design: dose 1 mg/kg, route oral; details: rhesus monkey
# Procedure, shortened: (§1)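 Oral dosing of fasting monkeys (two animals) at 1.0 mg/kg, given as HCl salts. Plasma was sampled at 0.5, 1, 2, 4, 8 and 24 h for ex vivo anti-fXa inhibition (%) and for drug concentration. AUC, Cmax, C24 h and the Cmax/C24 h ratio were taken from the plasma concentrations.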
# [2] = Drug level in monkey serum at 1 mg/kg, po at 24 hrs by LC-MS/MS analysis; type: ADME, organism-based, Macaca mulatta; design: dose 1 mg/kg, route oral; details: rhesus monkey, read-out: Drug uptake; procedure, shortened: as §1
# [3] = AUC in monkey serum at 1 mg/kg, po by LC-MS/MS analysis; type: ADME, organism-based, Macaca mulatta; design: dose 1 mg/kg, route oral; details: rhesus monkey; procedure, shortened: as §1
# [4] = Solubility of the compound in Japanese pharmacopoeia second fluid at pH 6.8 at 10 mM after 12 hrs; type: physicochemical
# Procedure, shortened: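 Solubility measured in Japanese Pharmacopoeia Second Fluid, pH 6.8.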
# [5] = Metabolic stability in human liver microsomes at 1 uM after 20 to 30 mins by LC/MS/MS analysis in presence of NADPH; type: ADME, Microsome; details: read-out: Stability
# Procedure, shortened: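 Metabolic stability read as percent remaining after incubation with human liver microsomes in vitro.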
# [6] = Solubility of the compound in Japanese pharmacopoeia first fluid at pH 1.2 at 10 mM after 12 hrs; type: physicochemical
# Procedure, shortened: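 Solubility measured in Japanese Pharmacopoeia First Fluid, pH 1.2.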
# [7] = 1-Octanol-phosphate buffered saline distribution coefficient, log D of the compound at pH 7.4 after 30 mins by shake flask method; type: physicochemical
# Procedure, shortened: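 Log D measured as the partition between 1-octanol and phosphate buffered saline, pH 7.4.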
# [8] = Bioavailability in monkey at 1 mg/kg, iv after 24 hrs by LC-MS/MS analysis; type: ADME, organism-based, Macaca mulatta; details: rhesus monkey, in vivo
Cmax [1] [ng/mL],concentration at 24 h [2] [ng/mL],AUC [3] [ng·h/mL],"solubility at 12 h, 10000 µM [4] [µg/mL]",remaining at 1 µM [5] [%],"solubility at 12 h, 10000 µM [6] [µg/mL]",logD at 0.5 h [7],bioavailability [8] [%],Compound
–,–,–,830,67,> 900,–,–,CN1CCc2nc(C(=O)Nc3cc(C(=O)N(C)C)ccc3CNC(=O)c3ccc(Cl)s3)sc2C1
–,–,–,86,100,810,0.23,–,CC(C)N1CCc2nc(C(=O)Nc3cc(C(=O)O)ccc3CCC(=O)Nc3ccc(Cl)cn3)sc2C1
–,–,–,41,96,49,0.57,51,CC(C)N1CCc2nc(C(=O)Nc3cc(C(=O)O)ccc3CNC(=O)c3ccc(Cl)s3)sc2C1
–,–,–,1000,–,990,–,–,CN1CCc2nc(C(=O)Nc3cc(C(=O)NS(C)(=O)=O)ccc3CNC(=O)c3ccc(Cl)s3)sc2C1
–,–,–,720,100,490,0.82,67,CC(C)N1CCc2nc(C(=O)Nc3cc(C(=O)O)ccc3CCC(=O)Nc3ccc(Cl)cc3)sc2C1
–,–,–,1000,96,1000,0.28,–,CC(C)N1CCc2nc(C(=O)Nc3c(CNC(=O)c4ccc(Cl)s4)cccc3C(=O)O)sc2C1
67.1,7.1,605,–,–,–,–,–,CC(C)N1CCc2nc(C(=O)Nc3cc(C(=O)O)ccc3CNC(=O)c3ccc(Cl)s3)sc2C1.Cl
25.8,4,247,–,–,–,–,–,CN1CCc2nc(C(=O)Nc3cc(C(=O)O)ccc3CNC(=O)c3ccc(Cl)s3)sc2C1.Cl
50.5,2,221,–,–,–,–,–,CC(C)N1CCc2nc(C(=O)Nc3c(CNC(=O)c4ccc(Cl)s4)cccc3C(=O)O)sc2C1.Cl
–,–,–,1000,97,230,0.14,–,CCN1CCc2nc(C(=O)Nc3cc(C(=O)O)ccc3CNC(=O)c3ccc(Cl)s3)sc2C1
–,–,–,> 800,–,710,-0.38,–,CN1CCc2nc(C(=O)Nc3c(CNC(=O)c4ccc(Cl)s4)cccc3C(=O)O)sc2C1
–,–,–,2.7,85,140,–,–,CNC(=O)c1ccc(CNC(=O)c2ccc(Cl)s2)c(NC(=O)c2nc3c(s2)CN(C)CC3)c1
–,–,–,< 2.4,77,30,–,–,CN1CCc2nc(C(=O)Nc3cc(C(N)=O)ccc3CNC(=O)c3ccc(Cl)s3)sc2C1
87,26,1370,–,–,–,–,–,CC(C)N1CCc2nc(C(=O)Nc3cc(C(=O)O)ccc3CCC(=O)Nc3ccc(Cl)cc3)sc2C1.Cl
–,–,–,580,94,160,0.45,–,CC(CF)N1CCc2nc(C(=O)Nc3cc(C(=O)O)ccc3CNC(=O)c3ccc(Cl)s3)sc2C1 (centres undefined)
–,–,–,1000,100,610,0.41,–,COCC(C)N1CCc2nc(C(=O)Nc3cc(C(=O)O)ccc3CNC(=O)c3ccc(Cl)s3)sc2C1 (centres undefined)
–,–,–,950,82,2,0.02,–,O=C(O)c1ccc(CNC(=O)c2ccc(Cl)s2)c(NC(=O)c2nc3c(s2)COCC3)c1
–,–,–,52,42,890,–,–,COC(=O)c1ccc(CNC(=O)c2ccc(Cl)s2)c(NC(=O)c2nc3c(s2)CN(C)CC3)c1
–,–,–,13,95,72,–,–,CN1CCc2nc(C(=O)Nc3ccc(C(=O)O)cc3CNC(=O)c3ccc(Cl)s3)sc2C1
–,–,–,> 850,71,55,-0.29,–,CN1CCc2nc(C(=O)Nc3cc(C(=O)O)ccc3CNC(=O)c3ccc(Cl)s3)sc2C1
–,–,–,870,100,120,0.44,–,O=C(O)c1ccc(CNC(=O)c2ccc(Cl)s2)c(NC(=O)c2nc3c(s2)CN(C(CF)CF)CC3)c1
98,9.5,785,–,–,–,–,–,CC(C)N1CCc2nc(C(=O)Nc3cc(C(=O)O)ccc3CCC(=O)Nc3ccc(Cl)cn3)sc2C1.Cl

# More lines, now with the values behind:
Compound,Cmax [1] [ng/mL],concentration at 24 h [2] [ng/mL],AUC [3] [ng·h/mL],"solubility at 12 h, 10000 µM [4] [µg/mL]",remaining at 1 µM [5] [%],"solubility at 12 h, 10000 µM [6] [µg/mL]",logD at 0.5 h [7],bioavailability [8] [%]
CN1CCc2nc(C(=O)Nc3ccccc3CNC(=O)c3ccc(Cl)s3)sc2C1.Cl,95.9,0.6,346,–,–,–,–,–
CN1CCc2nc(C(=O)Nc3c(CNC(=O)c4ccc(Cl)s4)cccc3C(N)=O)sc2C1.Cl,109,–,285,–,–,–,–,–
CC(C)N1CCc2nc(C(=O)Nc3cc(C(=O)O)cc(Cl)c3CCC(=O)Nc3ccc(Cl)cc3)sc2C1,–,–,–,160,93,450,1.61,52
CC(C)Oc1cc(C(=O)O)cc(NC(=O)c2nc3c(s2)CN(C(C)C)CC3)c1CCC(=O)Nc1ccc(Cl)cc1,–,–,–,130,86,320,1.91,–
CNC(=O)c1cccc(CNC(=O)c2ccc(Cl)s2)c1NC(=O)c1nc2c(s1)CN(C)CC2,–,–,–,130,80,830,–,–
CC(C)N1CCc2nc(C(=O)Nc3cc(C(=O)O)ccc3CCC(=O)Nc3ccc(F)cc3)sc2C1,–,–,–,140,94,980,0.27,–
CC(C)N1CCc2nc(C(=O)Nc3c(CCC(=O)Nc4ccc(Cl)cc4)cccc3C(=O)O)sc2C1,–,–,–,830,100,1000,0.66,–
CN1CCc2nc(C(=O)Nc3c(CNC(=O)c4ccc(Cl)s4)cccc3C(N)=O)sc2C1,–,–,–,710,94,740,–,–
CC(C)N1CCc2nc(C(=O)Nc3cc(C(=O)O)ccc3CCC(=O)Nc3ccc(Br)cc3)sc2C1,–,–,–,520,88,65,1.08,–
CN1CCc2nc(C(=O)Nc3cc(C(=O)O)ccc3CCC(=O)Nc3ccc(Cl)cc3)sc2C1,–,–,–,24,95,430,0.27,–
CC(C)N1CCc2nc(C(=O)Nc3cc(C(=O)O)cc(C(F)(F)F)c3CCC(=O)Nc3ccc(Cl)cc3)sc2C1,–,–,–,310,77,700,1.64,–
CCOc1cc(C(=O)O)cc(NC(=O)c2nc3c(s2)CN(C(C)C)CC3)c1CCC(=O)Nc1ccc(Cl)cc1,–,–,–,3,93,370,1.62,–
O=C(NCc1cccc(C(=O)O)c1NC(=O)c1nc2c(s1)COCC2)c1ccc(Cl)s1,–,–,–,930,57,2,-0.12,–
CN1CCc2nc(C(=O)Nc3c(CNC(=O)c4ccc(Cl)s4)cccc3C(=O)N(C)C)sc2C1,–,–,–,980,81,900,–,–
CC(C)N1CCc2nc(C(=O)Nc3cc(C(=O)O)cc(F)c3CCC(=O)Nc3ccc(Cl)cc3)sc2C1.Cl,32,6.1,448,–,–,–,–,–
CC(C)N1CCc2nc(C(=O)Nc3cc(C(=O)O)cc(Cl)c3CCC(=O)Nc3ccc(Cl)cc3)sc2C1.Cl,67,17,724,–,–,–,–,–
CN1CCc2nc(C(=O)Nc3cc(C(=O)O)ccc3CCC(=O)Nc3ccc(Cl)cn3)sc2C1,–,–,–,210,92,250,-0.28,–
COc1cc(C(=O)O)cc(NC(=O)c2nc3c(s2)CN(C(C)C)CC3)c1CCC(=O)Nc1ccc(Cl)cc1,–,–,–,39,87,810,1.15,–
CC(C)N1CCc2nc(C(=O)Nc3cc(C(=O)O)cc(F)c3CCC(=O)Nc3ccc(Cl)cc3)sc2C1,–,–,–,11,100,970,1.1,–
CN1CCc2nc(C(=O)Nc3ccccc3CNC(=O)c3ccc(Cl)s3)sc2C1,–,–,–,–,53,–,–,–
CN1CCc2nc(C(=O)Nc3cc(-c4nnn[nH]4)ccc3CNC(=O)c3ccc(Cl)s3)sc2C1,–,–,–,470,–,320,–,–
